The source made the active and inactive calls.
Key:
[1] = organism: Mus musculus; experiment: Anticonvulsant activity in mouse assessed as protection against maximal electroshock-induced seizures; assay type: functional
[2] = Toxicity in mouse; assay type: organism-based; settings: in vivo
Procedure, shortened: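 Toxicity in mice from the NINCDS screens, expressed as TD50: dose toxic in 50% of screens, in mg/kg.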

[3] = test system: Mus musculus; experiment: Anticonvulsant activity in mouse assessed as protection against subcutaneous pentylenetetrazole-induced seizures; assay type: functional; settings: sc
Procedure, shortened: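 Mice screened in the NINCDS program for subcutaneous metrazole (pentylenetetrazole) seizure threshold (scMet) protection; ED50 taken as dose effective in 50% of test animals, in mg/kg.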

Structure (SMILES)	Activity [1]	further results
CCN(CC)CCN1C(=O)NC(C)(C)C1=O	inactive	–
CC1(C)NC(=O)N(C23CC4CC(CC(C4)C2)C3)C1=O	inactive	–
CN1C(=O)N(C(C)(C)C)C(=O)C1(C)C	inactive	–
CC(=O)N1C(=O)N(C(C)(C)C)C(=O)C1(C)C	–	TD50 [2]: ≤ 30 mg/kg
CC1(C)OC(=O)N(C(C)(C)C)C1=O	inactive	–
Cc1ccc(S(=O)(=O)N2C(=O)NC(C)(C)C2=O)cc1	inactive	–
CCN(CC)CCN1C(=O)NC(c2ccccc2)(c2ccccc2)C1=O	–	ED50 [1]: 80 mg/kg
CCN(CC)CCN1C(=O)N(CCN(CC)CC)C(c2ccccc2)(c2ccccc2)C1=O	inactive	–
CC1(C)NC(=O)N(C(C)(C)C)C1=O	–	TD50 [2]: 343 mg/kg; ED50 [3]: 130 mg/kg
